Among the data in ChEMBL document CHEMBL1139509, “Design, synthesis, and antipicornavirus activity of 1-[5-(4-arylphenoxy)alkyl]-3-pyridin-4-ylimidazolidin-2-one derivatives” (J Med Chem, 2005) are IC50 and CC50 values, retold here.

Where only a bound is given, the exact number is not on record here.

Series [1] has as its system Enterovirus. Briefly: In vitro inhibitory concentration against human enterovirus EV71. In kind it is functional, organism-based, Viruses. Summed up:
(§1)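 CPE-inhibition (neutralization) assay on RD cells seeded at 3 × 10⁵ cells/mL in DMEM/10% FBS and grown 24-30 h to about 90% confluency. Virus (100 TCID50) was mixed with graded compound concentrations and adsorbed 1 h at 37 °C. Cells were overlaid with DMEM, 5% FBS and 2% DMSO, incubated 64 h at 37 °C, then glutaraldehyde-fixed and crystal violet-stained, with A570 read-out. IC50 is 50% CPE reduction versus virus control. Triplicate, at least twice.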

In a further series the test system is Human rhinovirus sp. Briefly: In vitro inhibitory concentration against Rhinovirus 1B. In kind it is functional, organism-based, Viruses.
Series [2] deals with Coxsackievirus. Briefly: Inhibitory concentration against Coxsackievirus A10. In kind it is functional, organism-based, Viruses. Summed up: as §1
The test system of series [3] is Enterovirus. Briefly: Inhibitory concentration against human enterovirus EV68. In kind it is functional, organism-based, Viruses.
A short description of series [4]: Inhibitory concentration against Echovirus 9. In kind it is functional, Viruses. The procedure, abridged:
as §1

Series [5] is described as follows: Inhibitory concentration against Echovirus 29. The class given is functional, Viruses. Summed up:
as §1

For series [6], the system named is Coxsackievirus. Briefly: Inhibitory concentration against Coxsackievirus A9. The class given is functional, organism-based, Viruses. Summed up:
as §1

Series [7] concerns Coxsackievirus. Kind of series: Inhibitory concentration against Coxsackievirus B1. The class given is functional, organism-based, Viruses. Summed up: as §1
Series [8] relates to Coxsackievirus. Kind of series: Inhibitory concentration against Coxsackievirus B2. The class given is functional, organism-based, Viruses. Summed up:
as §1

Series [9] has as its system Coxsackievirus. Kind of series: Inhibitory concentration against Coxsackievirus B3. In kind it is functional, organism-based, Viruses. The procedure, abridged:
as §1

For series [10], the system named is Coxsackievirus. Kind of series: Inhibitory concentration against Coxsackievirus B5. The class given is functional, organism-based, Viruses. The procedure, abridged: as §1
Series [11] concerns Coxsackievirus. Kind of series: Inhibitory concentration against Coxsackievirus B6. The class given is functional, organism-based, Viruses. The procedure, abridged:
as §1

Series [12] relates to Coxsackievirus. Kind of series: Inhibitory concentration against Coxsackievirus A16. In kind it is functional, organism-based, Viruses. Summed up: as §1
Series [13] deals with Coxsackievirus. Kind of series: Inhibitory concentration against Coxsackievirus A24. In kind it is functional, organism-based, Viruses. The procedure, abridged: as §1
For the next series, the system named is rhinovirus A2. Briefly: Inhibitory concentration against Human rhinovirus 2. The class given is functional, organism-based, human rhinovirus type 2. As to conditions: Rhinovirus A. The procedure, abridged: as §1
The nature of series [14]: Inhibitory concentration against Human rhinovirus 14. The class given is functional, human rhinovirus type 14. The procedure, abridged: as §1
Series [15] concerns Enterovirus. Briefly: Inhibitory concentration against Human Enterovirus 71. The class given is functional, organism-based, Viruses. Summed up:
as §1

Series [16] deals with Enterovirus. Kind of series: In vitro inhibitory concentration against human enterovirus EV71-2231 strain. In kind it is functional, organism-based, Enterovirus A71. The procedure, abridged:
as §1

The test system of series [17] is Enterovirus. Briefly: In vitro inhibitory concentration against human enterovirus EV71-4643 strain. The class given is functional, organism-based, Enterovirus A71. Summed up:
as §1

For series [18], the system named is Enterovirus. Kind of series: Inhibitory concentration against human enterovirus EV71 (1743) genotype B. In kind it is functional, organism-based, Viruses. Summed up: as §1
Series [19] deals with Enterovirus. Kind of series: Inhibitory concentration against human enterovirus EV71 (2086) genotype C. The class given is functional, organism-based, Viruses. The procedure, abridged: as §1
Series [20] has as its system Enterovirus. Kind of series: Inhibitory concentration against human enterovirus EV71 (2231) genotype C. The class given is functional, organism-based, Viruses. The procedure, abridged: as §1
For series [21], the system named is Enterovirus. Briefly: Inhibitory concentration against human enterovirus EV71 (4643) genotype C. In kind it is functional, organism-based, Viruses. The procedure, abridged:
as §1

The test system of series [22] is Enterovirus. Briefly: Inhibitory concentration against human enterovirus EV71 (BrCr) genotype A. In kind it is functional, organism-based, Viruses. The procedure, abridged: as §1
Series [23] in a line: Cytotoxicity against human rhabdomyosarcoma cells. In kind it is cell-based. Summed up: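 RD (rhabdomyosarcoma) cells were exposed to test compounds at various concentrations for 96 h at 37 °C. Viable cells were counted by trypan blue staining. CC50 is the concentration that reduces viability to 50% of the untreated control culture. Triplicate, run at least twice.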
The nature of series [24]: In vitro inhibitory concentration against Echovirus 6. In kind it is functional, Viruses.
Series [25] can be described thus: In vitro inhibitory concentration against Coxsackievirus B4. The class given is functional, Viruses. The procedure, abridged:
as §1

In the case of `c1ccc(C2COc3ccc(C4=NCCO4)cc3C2)cc1` (stereo not drawn), the half-inhibitory concentration (IC50) in the series with Enterovirus [1] is 4560 nM; in the series on Human rhinovirus sp. it was 1010 nM.

For `O=C1N(CCCCCOc2ccc(-c3ccc(Cl)cc3)cc2)CCN1c1ccncc1`, the IC50 in the series on Coxsackievirus [2] was more than 12500 nM; with Enterovirus [3], more than 12500 nM; in [4] it was 1310 nM; in series [5], 390 nM; in the series on Coxsackievirus [6], 71 nM; in the series on Coxsackievirus [7], more than 12500 nM. Moreover, the concentration for half-maximal inhibition (IC50) in the series with Coxsackievirus [8] was more than 12500 nM; with Coxsackievirus [9], more than 12500 nM; with Coxsackievirus [10], 1140 nM; with Coxsackievirus [11], more than 12500 nM; with Coxsackievirus [12] it was more than 12500 nM; in the series with Coxsackievirus [13], 1300 nM. The IC50 in the series with rhinovirus A2 was more than 12500 nM; in series [14], more than 12500 nM; in the series on Enterovirus [15], 38 nM; with Enterovirus [16], 76 nM; with Enterovirus [17], 38 nM; with Enterovirus [18], 92 nM. Besides, the IC50 in the series with Enterovirus [19] turned out to be 43 nM; with Enterovirus [20] it was 76 nM; in the series on Enterovirus [21], 38 nM; in the series on Enterovirus [22], 130 nM. This molecule also returned a CC50 in [23] of 6250 nM.

Take `N#Cc1ccc2c(c1)CCC(c1ccc(Cl)cc1)O2` (stereo not drawn): the figures for the 50% inhibitory concentration (IC50) (in series [24]; in the series with Enterovirus [1]; in series [25]) were 480 nM, 450 nM and 320 nM, respectively.

Broadly, the IC50 is the point on the concentration scale where inhibition reaches its midpoint. Read a low IC50 as higher potency. As a reminder, the CC50 is the concentration that lowers cell viability or growth by half. The low end stands for harm at low concentration, the high end for better tolerance by the cells.
